In the RNAGym collection of RNA variant scans (doi:10.1126/science.aae0568):
This sample holds only a part of the variants without activity.

B1: tRNA (parent)
chain: GUUCCGUUGGCGUAAUGGUAACGCGUCUCCCUCCUAAGGAGAAGACUGCGGGUUCGAGUCCCGUACGGAACG

Variants of: B1
Assay: yeast fitness relative to wild type (ratio to wild type); higher = fitter; tRNA-Arg(CCU), competitive growth, 37 C, YPD
Method in brief: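 Changes in genotype frequencies gave Darwinian fitness relative to wild type. Frequencies were read by 100-nucleotide paired-end sequencing of gene amplicons before and after pooled Saccharomyces cerevisiae strains, carrying tRNA-Arg(CCU) gene variants at the native locus, were competed in YPD at 37°C for 24 hours in six replicates. A genotype was kept only with ≥ 100 starting reads, and estimates < 0.5 were set to 0.5.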

**Q.** With G41A C49A G50C G68C as the variant, how does the yeast fitness read?
**A.** ≤ 0.5

**Q.** Which yeast fitness does the source give for G41C G56A A65G C66U here?
**A.** ≤ 0.5

**Q.** With A40U A57G as the variant, how does the yeast fitness read?
**A.** 0.881

**Q.** With A40U A57C as the variant, how does the yeast fitness read?
**A.** 0.744

**Q.** With G41A G50A as the variant, how does the yeast fitness read?
**A.** 0.807

**Q.** Which yeast fitness does the source give for A42C C49A G67C here?
**A.** ≤ 0.5

**Q.** Which yeast fitness does the source give for A42C G52A G56C here?
**A.** ≤ 0.5

**Q.** With A40G C49U A65C as the variant, how does the yeast fitness read?
**A.** 0.941

**Q.** With G41C A43G U54A as the variant, how does the yeast fitness read?
**A.** 0.564

**Q.** For G41C G50A, which yeast fitness is on record?
**A.** 0.703

**Q.** With G41C G50C as the variant, how does the yeast fitness read?
**A.** 0.695

**Q.** Which yeast fitness does the source give for A40U A42U C49G G51A C66A G68C here?
**A.** ≤ 0.5

**Q.** With G41C U54C as the variant, how does the yeast fitness read?
**A.** 0.889

**Q.** With G41C U54G as the variant, how does the yeast fitness read?
**A.** ≤ 0.5

**Q.** For G41A G58C, which yeast fitness is on record?
**A.** 0.929

**Q.** For A40G C60G G63C, which yeast fitness is on record?
**A.** ≤ 0.5

**Q.** Which yeast fitness does the source give for A40U C61A here?
**A.** 0.76

**Q.** With A40U G58A as the variant, how does the yeast fitness read?
**A.** 0.92

**Q.** With A40G C66A as the variant, how does the yeast fitness read?
**A.** 0.694

**Q.** With A42C A43G C55G G68C as the variant, how does the yeast fitness read?
**A.** ≤ 0.5

**Q.** Which yeast fitness does the source give for G41C A42G here?
**A.** 0.804

**Q.** Which yeast fitness does the source give for A42C C62A C66G here?
**A.** ≤ 0.5

**Q.** For G41A C61G, which yeast fitness is on record?
**A.** 0.685

**Q.** For A40U G41A, which yeast fitness is on record?
**A.** 0.71

**Q.** With G41A U47C C62U as the variant, how does the yeast fitness read?
**A.** ≤ 0.5

**Q.** Which yeast fitness does the source give for G41C G48A C66A here?
**A.** 0.583

**Q.** For A40U G48A, which yeast fitness is on record?
**A.** 0.826

**Q.** For A40G G52A A65U, which yeast fitness is on record?
**A.** ≤ 0.5

**Q.** With G41A U47A G48C as the variant, how does the yeast fitness read?
**A.** 0.6

**Q.** For A42C G50C G56A, which yeast fitness is on record?
**A.** ≤ 0.5

**Q.** With A42C G44A U53A as the variant, how does the yeast fitness read?
**A.** ≤ 0.5

**Q.** For A40U G48C C49U, which yeast fitness is on record?
**A.** 0.586

**Q.** Which yeast fitness does the source give for G41A G56C G63A U64C G67C here?
**A.** ≤ 0.5

**Q.** Which yeast fitness does the source give for A40G C55U A65C here?
**A.** 0.525

**Q.** With G41C C46A C62G as the variant, how does the yeast fitness read?
**A.** 0.551

**Q.** Which yeast fitness does the source give for G41U G51C here?
**A.** 0.565

**Q.** Which yeast fitness does the source give for G41A G51A A70C here?
**A.** 0.542

**Q.** For G41A C60G A70G, which yeast fitness is on record?
**A.** 0.542

**Q.** For G41A C60G A65G G68A, which yeast fitness is on record?
**A.** ≤ 0.5

**Q.** With A40G G50A C61G as the variant, how does the yeast fitness read?
**A.** 0.584

**Q.** With A40G G48A C66U as the variant, how does the yeast fitness read?
**A.** 0.769

**Q.** With A40G G51C as the variant, how does the yeast fitness read?
**A.** 0.664

**Q.** Which yeast fitness does the source give for G41A A65G A70G here?
**A.** 0.63

**Q.** With A40G G67C as the variant, how does the yeast fitness read?
**A.** 0.956

**Q.** With A40G G67A as the variant, how does the yeast fitness read?
**A.** 0.754

**Q.** For A40G C62A A70C, which yeast fitness is on record?
**A.** 0.595

**Q.** Which yeast fitness does the source give for G41C C55G here?
**A.** 0.621

**Q.** Which yeast fitness does the source give for G41A U64C A65C here?
**A.** ≤ 0.5

**Q.** For G41C G58C, which yeast fitness is on record?
**A.** 0.762

**Q.** With G41C G58A as the variant, how does the yeast fitness read?
**A.** 0.948

**Q.** With A42C G67C A70U as the variant, how does the yeast fitness read?
**A.** 0.505

**Q.** Which yeast fitness does the source give for A42C G50U here?
**A.** 0.781

**Q.** For A42C G50A, which yeast fitness is on record?
**A.** 0.745

**Q.** Which yeast fitness does the source give for A40G G58A A70C here?
**A.** 0.593

**Q.** With A40G G58A A70U as the variant, how does the yeast fitness read?
**A.** 0.61

**Q.** With G41A U53A C61A G68C as the variant, how does the yeast fitness read?
**A.** 0.584

**Q.** Which yeast fitness does the source give for A40G A57U C60U A70G here?
**A.** 0.624

**Q.** For A40G A57G, which yeast fitness is on record?
**A.** 0.969

**Q.** For A42G A43U G44C A65C, which yeast fitness is on record?
**A.** ≤ 0.5

**Q.** Which yeast fitness does the source give for A42G A45C G48C C66U here?
**A.** ≤ 0.5

**Q.** With A40U A43C U53C G68A as the variant, how does the yeast fitness read?
**A.** ≤ 0.5

**Q.** For G41C C55G C66G, which yeast fitness is on record?
**A.** ≤ 0.5

**Q.** Which yeast fitness does the source give for G41A A42C G50C A70G here?
**A.** 0.621

**Q.** With A40U A69U A70C as the variant, how does the yeast fitness read?
**A.** 0.725

**Q.** Which yeast fitness does the source give for A42C G51A A65U G68A here?
**A.** ≤ 0.5

**Q.** For A40U U47C, which yeast fitness is on record?
**A.** 0.869

**Q.** Which yeast fitness does the source give for G41C A43U here?
**A.** 0.957

**Q.** For G41C A43G, which yeast fitness is on record?
**A.** 0.898

**Q.** For A42C G63A, which yeast fitness is on record?
**A.** 0.818

**Q.** Which yeast fitness does the source give for A42C G63U here?
**A.** 0.72

**Q.** With G41A G63C C66A as the variant, how does the yeast fitness read?
**A.** ≤ 0.5

**Q.** Which yeast fitness does the source give for A40U A57C G67A A69U here?
**A.** ≤ 0.5

**Q.** With A42C A43C C60G C61G C62U as the variant, how does the yeast fitness read?
**A.** ≤ 0.5

**Q.** For G41A G52C, which yeast fitness is on record?
**A.** 0.542

**Q.** For G41A G52A, which yeast fitness is on record?
**A.** 0.79

**Q.** For G41A A69C, which yeast fitness is on record?
**A.** 0.801

**Q.** For G41A A69U, which yeast fitness is on record?
**A.** 0.914

**Q.** With A40G C46A C61U as the variant, how does the yeast fitness read?
**A.** 0.782

**Q.** For A40U A43C A69U, which yeast fitness is on record?
**A.** 0.851

**Q.** Which yeast fitness does the source give for G41A C60G C61G C62U here?
**A.** 0.682

**Q.** Which yeast fitness does the source give for A40U G48C C55U C61G here?
**A.** 0.522

**Q.** With A42C A65U as the variant, how does the yeast fitness read?
**A.** 0.784

**Q.** With A42C A65C as the variant, how does the yeast fitness read?
**A.** 0.942

**Q.** For A42C A65G, which yeast fitness is on record?
**A.** 0.922
